32 compounds from ChEMBL document CHEMBL5143527, “Discovery and optimization of cyclohexane-1,4-diamines as allosteric MALT1 inhibitors” (Eur J Med Chem, 2022) can be followed below.

The nature of data set [1]: Metabolic stability in human liver microsomes assessed as intrinsic clearance by LC-MS/MS analysis. The data set is classed as ADME, Microsome. As to conditions: read-out: CLH. Put shortly:
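Human liver microsomes, compound incubated; intrinsic clearance from disappearance of the parent compound over time.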
In general terms: Liver microsomes are vesicles of endoplasmic reticulum, rich in cytochrome P450 enzymes.

In data set [2] the target is T1, Mucosa-associated lymphoid tissue lymphoma translocation protein 1 (Homo sapiens, UniProt Q9UDY8).
T1 sequence (Q9UDY8 whole entry): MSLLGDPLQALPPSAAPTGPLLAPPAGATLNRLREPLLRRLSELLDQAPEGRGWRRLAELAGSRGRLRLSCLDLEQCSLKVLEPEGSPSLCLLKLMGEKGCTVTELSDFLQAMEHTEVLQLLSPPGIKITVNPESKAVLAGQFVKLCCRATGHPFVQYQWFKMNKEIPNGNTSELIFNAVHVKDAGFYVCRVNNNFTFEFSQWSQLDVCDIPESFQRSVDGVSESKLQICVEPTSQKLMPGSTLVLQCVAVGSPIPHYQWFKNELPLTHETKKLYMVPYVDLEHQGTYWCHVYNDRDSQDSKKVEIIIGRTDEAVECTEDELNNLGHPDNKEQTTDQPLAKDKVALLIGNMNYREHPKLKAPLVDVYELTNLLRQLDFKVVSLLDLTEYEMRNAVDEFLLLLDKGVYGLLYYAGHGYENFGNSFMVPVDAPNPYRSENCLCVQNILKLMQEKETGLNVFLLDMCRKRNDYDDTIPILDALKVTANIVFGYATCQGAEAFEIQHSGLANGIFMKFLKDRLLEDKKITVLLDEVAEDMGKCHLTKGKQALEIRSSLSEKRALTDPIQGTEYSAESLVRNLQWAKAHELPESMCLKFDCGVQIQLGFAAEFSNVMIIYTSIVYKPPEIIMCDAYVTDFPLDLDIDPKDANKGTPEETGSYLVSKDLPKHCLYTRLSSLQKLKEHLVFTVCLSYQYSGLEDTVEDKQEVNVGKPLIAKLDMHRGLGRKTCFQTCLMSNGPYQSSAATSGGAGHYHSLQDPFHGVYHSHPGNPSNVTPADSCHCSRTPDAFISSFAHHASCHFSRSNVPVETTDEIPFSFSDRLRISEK
Put plainly: Inhibition of human MALT1 assessed as cleavage of substrate using fluorescent labeled Ac-LRSR-Rh110 peptide as substrate incubated for 30 mins followed by substrate addition and measured after 3 to 4 hrs by FRET assay. Put shortly:
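Fluorogenic MALT1 cleavage assay with the tetrapeptide LRSR carrying rhodamine 110 and a non-fluorescent quencher; signal read as FRET. Horseradish peroxidase and resazurin redox counter-assays used to exclude artefacts. Values are the mean of at least three independent measurements, with standard deviation.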

Data set [3] is described as follows: Lipophilicity, log D of compound at 7.4 by LC-MS analysis. The conditions noted are these: pH 7.4. The format is physicochemical. In a few lines: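 ChromlogD at pH 7.4: retention time on an LCMS system with an aqueous mobile phase, converted to lipophilicity with a calibration curve.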
Data set [4] deals with T1, Mucosa-associated lymphoid tissue lymphoma translocation protein 1. As to the kind of experiment: Inhibition of human MALT1 in human MCF7 cells assessed as MALT1 mediated cleavage of human A20 in cytosol by fluorescence microscopy. The data set is classed as subcellular. In a few lines:
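Cellular MALT1 activity in MCF7 cells, read as inhibition of MALT1-mediated cleavage of human A20.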

The nature of data set [5]: Metabolic stability in rat hepatocyte assessed as intrinsic clearance by LC-MS/MS analysis. The format is ADME, cell-based. The conditions noted are these: hepatocytes. Put shortly:
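Rat hepatocytes, compound incubated; intrinsic clearance (per 10⁶ cells) from disappearance of the parent compound over time.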

The nature of data set [6]: Solubility of compound in PBS at pH 7.4 incubated for 20 to 24 hrs under shaking condition by LC-MS analysis. As to conditions: time 20-24 hrs. The format is physicochemical. Put shortly: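 Dried-DMSO solubility: 10 mM DMSO stock dried down, residue resolubilized in 0.1 M phosphate buffer, pH 7.4.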

In brackets after ≈: the same amount, converted by molar mass.

Broadly, the IC50 is the midpoint of a concentration-inhibition curve. In general, logD refers to lipophilicity at a set pH, counting ionised and neutral species. Read a high logD as a more lipophilic compound. As for `Clc1nnc2ccc(N[C@H]3CC[C@@H](Nc4ccncn4)CC3)nn12`, the microsomal CLint in data set [1] stood at 25 µL/min/mg. Besides, the IC50 in data set [2] was found to be 31 µM. Also, in data set [3], the pH-dependent lipophilicity (logD) came out at 0.7.
Consider `Cc1nnc2ccc(N[C@H]3CC[C@@H](Nc4ccnc(C(F)(F)F)n4)CC3)nn12`, for which, in data set [1], the microsomal CLint is below 3 µL/min/mg. Moreover, the half-maximal inhibitory concentration (IC50) in data set [2] is 4.7 µM. For the same compound, the pH-dependent lipophilicity (logD) in data set [3] stood at 2.3.
Taken in the same sequence, the figures for `CN(c1ccnc(C(F)(F)F)n1)[C@H]1CC[C@@H](Nc2ccc3nnc(Cl)n3n2)CC1` were 18 µL/min/mg, 1.1 µM and 3.6.
Taken in the same sequence, the figures for `FC(F)(F)c1nccc(N[C@H]2CC[C@@H](Nc3ccncn3)CC2)n1` were 18 µL/min/mg, above 50 µM and 1.9.
Taken in the same sequence, the figures for `COc1ncc(N[C@H]2CC[C@@H](Nc3ccc4nnc(Cl)n4n3)CC2)cc1Cl` were below 3 µL/min/mg, 0.6 µM and 3.8.
As to `FC(F)(F)c1nccc(O[C@H]2CC[C@@H](Nc3ccc4nnc(Cl)n4n3)CC2)n1`, the microsomal CLint in data set [1] was below 3 µL/min/mg. Besides, the IC50 in data set [2] came to 1.2 µM. Further, the pH-dependent lipophilicity (logD) in data set [3] came to 3.7.
Regarding `FC(F)(F)c1nccc(N[C@H]2CC[C@@H](Nc3ccc4nnc(Br)n4n3)CC2)n1`, the microsomal CLint in data set [1] was below 3 µL/min/mg. In addition, the values for the concentration for half-maximal inhibition (IC50) in data set [2] and in data set [4] were 1.1 µM and 6.1 µM, respectively. For the same compound, in data set [3], the logD was determined as 2.9.
On to `Nc1nnc2ccc(N[C@H]3CC[C@@H](Nc4ccnc(C(F)(F)F)n4)CC3)nn12`, for which the microsomal CLint in data set [1] is below 3 µL/min/mg. In addition, the IC50 in data set [2] was 26 µM. The logD in data set [3] turned out to be 1.4.
As for `FC(F)(F)c1nccc(N2CCC(CNc3ccc4nnc(Cl)n4n3)CC2)n1`, in data set [1], the microsomal CLint stood at 37 µL/min/mg. In data set [2], the IC50 was determined as 6.1 µM. This compound also registered a logD in data set [3] of 2.8.
Regarding `FC(F)(F)c1nccc(N2CCC(Nc3ccc4nnc(Cl)n4n3)CC2)n1`, the microsomal CLint in data set [1] was 50 µL/min/mg. In data set [2], the IC50 was above 50 µM. For the same compound, the log distribution coefficient (logD) in data set [3] was 2.9.
For `FC(F)(F)c1nccc(N[C@H]2CC[C@@H](Nc3ncnc4sccc34)CC2)n1`, in data set [1], the microsomal CLint was found to be 22 µL/min/mg. In addition, in data set [2], the IC50 worked out at 5 µM. In data set [3], this compound registered a logD of 2.9.
The corresponding values for `FC(F)(F)c1nccc(N[C@H]2C[C@@H](CNc3ccc4nnc(Cl)n4n3)C2)n1` are 36 µL/min/mg, 17 µM and 2.5.
The corresponding values for `FC(F)(F)c1cc(N[C@H]2CC[C@@H](Nc3ccc4nnc(Cl)n4n3)CC2)ccn1` are 11 µL/min/mg, 1.5 µM and 2.9.
The corresponding values for `FC(F)(F)c1nccc(N2CCN(c3ccc4nnc(Cl)n4n3)CC2)n1` are below 3 µL/min/mg, above 50 µM and 2.4.
Consider `FC(F)(F)c1nccc(N[C@H]2CC[C@@H](Nc3ccc4cnccc4n3)CC2)n1`, for which the microsomal CLint in data set [1] came to 26 µL/min/mg. Moreover, the IC50 in data set [2] was 7.5 µM. Besides, in data set [3], the logD came out at 2.8.
By solubility is commonly meant the dissolved amount per volume that the medium holds. A higher solubility goes with much dissolved substance. `FC(F)(F)c1nccc(N[C@H]2CC[C@@H](Nc3ccnc(C(F)(F)F)n3)CC2)n1`: in data set [5], the CLH was < 1 10^-6uL/min. In addition, the microsomal CLint in data set [1] was below 3 µL/min/mg. Besides, the IC50 in data set [2] turned out to be 2.2 µM. The solubility in data set [6] was 37 µM (≈ 15 µg/mL). Also, the logD in data set [3] came to 4.3.
With `FC(F)(F)c1nccc(N[C@H]2CC[C@@H](Nc3ccc4ncc(Cl)n4n3)CC2)n1`, the microsomal CLint in data set [1] stood at 9.9 µL/min/mg. Further, the IC50 in data set [2] worked out at 0.4 µM. For the same compound, in data set [3], the log distribution coefficient (logD) was determined as 4.3.
Taken in the same sequence, the figures for `FC(F)(F)c1nccc(NCC2CCN(c3ccc4nnc(Cl)n4n3)CC2)n1` were 31 µL/min/mg, 23 µM and 2.7.
Taken in the same sequence, the figures for `FC(F)(F)c1nccc(N[C@]23CC[C@](Nc4ccc5nnc(Cl)n5n4)(CC2)CC3)n1` were 11 µL/min/mg, 4.2 µM and 3.
Regarding `FC(F)(F)c1nccc(N[C@H]2CC[C@@H](Nc3ccc4nnc(C5CC5)n4n3)CC2)n1`, the microsomal CLint in data set [1] was below 3 µL/min/mg. In addition, in data set [2], the IC50 amounted to 4.5 µM. In data set [3], this compound registered a logD of 4.5.
As for `FC(F)(F)c1cccc(N[C@H]2CC[C@@H](Nc3ccnc(C(F)(F)F)n3)CC2)c1`, the microsomal CLint in data set [1] came to 7.5 µL/min/mg. Moreover, in data set [2], the IC50 is 1.8 µM. The log distribution coefficient (logD) in data set [3] is above 5.3.
Regarding `CSc1nnc2ccc(N[C@H]3CC[C@@H](Nc4ccnc(C(F)(F)F)n4)CC3)nn12`, the microsomal CLint in data set [1] was determined as 29 µL/min/mg. Also, the half-inhibitory concentration (IC50) in data set [2] worked out at 0.8 µM; in data set [4], 5.9 µM. Further, in data set [3], the log distribution coefficient (logD) was determined as 2.8.
As for `FC(F)(F)c1nccc(N[C@H]2C[C@@H](Nc3ccc4nnc(Cl)n4n3)C2)n1`, in data set [1], the microsomal CLint amounted to 6.9 µL/min/mg. Further, the half-inhibitory concentration (IC50) in data set [2] is above 50 µM. Also, the logD in data set [3] was 2.2.
Taken in the same sequence, the figures for `FC(F)(F)c1nccc(N[C@H]2CC[C@@H](Oc3ccc4nnc(Cl)n4n3)CC2)n1` were below 3 µL/min/mg, 7.2 µM and 3.5.
Taken in the same sequence, the figures for `FC(F)(F)c1nccc(N[C@H]2CC[C@@H](Nc3ccc4nnc(C(F)(F)F)n4n3)CC2)n1` were below 3 µL/min/mg, 1.8 µM and 3.8.
Taken in the same sequence, the figures for `FC(F)(F)c1nccc(N[C@H]2CC[C@@H](Nc3ccc4nncn4n3)CC2)n1` were below 3 µL/min/mg, 35 µM and 1.7.
In the case of `FC(F)(F)c1nccc(NC2CCN(c3ccc4nnc(Cl)n4n3)CC2)n1`, in data set [1], the microsomal CLint was 50 µL/min/mg. In data set [2], the IC50 was found to be 6.1 µM. In data set [3], the logD amounted to 2.6.
The corresponding values for `FC(F)(F)c1nccc(NC[C@H]2C[C@@H](Nc3ccc4nnc(Cl)n4n3)C2)n1` are 23 µL/min/mg, 18 µM and 2.5.
Taken in the same sequence, the figures for `FC(F)(F)c1nccc(N[C@H]2CC[C@@H](Nc3cnc4ccccc4c3)CC2)n1` were 5.2 µL/min/mg, 7.2 µM and 4.6.
The corresponding values for `FC(F)(F)c1cccc(N[C@H]2CC[C@@H](Nc3ccc4nnc(Cl)n4n3)CC2)c1` are 9.2 µL/min/mg, 1.4 µM and 5.2.
As to `CN(c1ccc2nnc(Cl)n2n1)[C@H]1CC[C@@H](Nc2ccnc(C(F)(F)F)n2)CC1`, the microsomal CLint in data set [1] was 12 µL/min/mg. Besides, the IC50 in data set [2] amounted to 0.5 µM. Moreover, the logD in data set [3] was found to be 3.5.
As to `FC(F)(F)c1nccc(N[C@@H]2CC[C@H](Nc3ccc4nnc(Cl)n4n3)C2)n1` (racemic), in data set [1], the microsomal CLint is 17 µL/min/mg. In addition, the half-inhibitory concentration (IC50) in data set [2] is 1.1 µM. This compound returned a logD in data set [3] of 3.4.
